Source: ChEMBL document CHEMBL3751743, “Synthesis and anti-cancer screening of novel heterocyclic-(2H)-1,2,3-triazoles as potential anti-cancer agents” (Medchemcomm, 2015)
The source made the active and inactive calls. The calls are words filed in the database; no cut-off is given here.

How the values were obtained:
[1] = Cytotoxicity against human DU145 cells after 48 hrs by SRB assay; assay type: functional; conditions: DU-145, 48 h
How it was run: (§1)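 NCI-60 five-dose screen: compounds dissolved in DMSO/H2O, tested at five 10-fold dilutions (10^-4 to 10^-8 M) for 48 h. Growth measured by sulforhodamine B optical density at time zero and after 48 h drug or vehicle exposure. Percentage growth calculated relative to control. GI50 is the molar concentration giving 50% reduction in net cell growth versus day-0 cell numbers.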

MCF7 = test: Cytotoxicity against human MCF7 cells after 48 hrs by SRB assay; assay type: functional; conditions: MCF7, 48 h; how it was run: as §1
MDA-MB-231 = test: Cytotoxicity against human MDA-MB-231 cells after 48 hrs by SRB assay; assay type: functional; conditions: MDA-MB-231, 48 h; how it was run: as §1
[2] = Cytotoxicity against human Hs 578T cells after 48 hrs by SRB assay; assay type: functional; how it was run: as §1
[3] = Cytotoxicity against human BT549 cells after 48 hrs by SRB assay; assay type: functional; conditions: BT-549, 48 h; how it was run: as §1
T47D = test: Cytotoxicity against human T47D cells after 48 hrs by SRB assay; assay type: functional
How it was run: (§2)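 NCI-60 five-dose screen. Compounds dissolved in DMSO/H2O and tested at five 10-fold dilutions (10^-4 to 10^-8 M) for 48 h. Growth read by sulforhodamine B optical density at time zero and after 48 h of exposure to compound or vehicle. Percent growth calculated against control. GI50 is the molar concentration giving 50% reduction in net cell growth relative to cell number on day 0.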

MDA-MB-468 = test: Cytotoxicity against human MDA-MB-468 cells after 48 hrs by SRB assay; assay type: functional; conditions: MDA-MB-468, 48 h; how it was run: as §1
Tubulin (Sus scrofa) = Tubulin (Sus scrofa) (UniProt P02554+P02550); test: Inhibition of porcine brain tubulin polymerization at 200 uM by spectrophotometric analysis
Sequence of Tubulin (Sus scrofa) (P02550 whole entry, looked up): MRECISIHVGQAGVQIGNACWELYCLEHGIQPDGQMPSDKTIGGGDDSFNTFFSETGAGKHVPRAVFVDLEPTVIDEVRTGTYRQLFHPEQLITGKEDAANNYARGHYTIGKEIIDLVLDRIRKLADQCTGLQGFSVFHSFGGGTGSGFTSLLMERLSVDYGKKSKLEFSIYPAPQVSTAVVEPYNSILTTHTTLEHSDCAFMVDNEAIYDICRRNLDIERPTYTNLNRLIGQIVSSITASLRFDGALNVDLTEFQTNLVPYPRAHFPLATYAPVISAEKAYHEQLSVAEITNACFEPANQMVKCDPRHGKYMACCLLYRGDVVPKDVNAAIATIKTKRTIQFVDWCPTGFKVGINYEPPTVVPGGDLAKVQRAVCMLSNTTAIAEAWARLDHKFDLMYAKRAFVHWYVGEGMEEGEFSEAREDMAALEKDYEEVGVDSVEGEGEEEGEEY
Sequence of Tubulin (Sus scrofa) (P02554 whole entry, looked up): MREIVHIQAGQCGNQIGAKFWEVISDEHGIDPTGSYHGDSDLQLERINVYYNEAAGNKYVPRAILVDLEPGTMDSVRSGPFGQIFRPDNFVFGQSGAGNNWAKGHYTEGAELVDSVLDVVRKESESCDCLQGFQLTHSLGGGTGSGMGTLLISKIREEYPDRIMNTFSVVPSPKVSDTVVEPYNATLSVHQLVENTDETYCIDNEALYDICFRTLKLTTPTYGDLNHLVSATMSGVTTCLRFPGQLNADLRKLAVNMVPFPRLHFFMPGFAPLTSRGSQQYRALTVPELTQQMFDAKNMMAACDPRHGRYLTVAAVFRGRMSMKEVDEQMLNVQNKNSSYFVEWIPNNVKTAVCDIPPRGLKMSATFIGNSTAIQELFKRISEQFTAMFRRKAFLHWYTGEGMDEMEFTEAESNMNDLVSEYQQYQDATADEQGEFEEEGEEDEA

CCRF-CEM = test: Cytotoxicity against human CCRF-CEM cells after 48 hrs by SRB assay; assay type: functional; how it was run: as §1
[4] = Cytotoxicity against human HL-60(TB) cells after 48 hrs by SRB assay; assay type: functional; conditions: HL-60, 48 h; how it was run: as §1
K562 = test: Cytotoxicity against human K562 cells after 48 hrs by SRB assay; assay type: functional; conditions: K562, 48 h; how it was run: as §1
[5] = Cytotoxicity against human MOLT4 cells after 48 hrs by SRB assay; assay type: functional; conditions: MOLT-4, 48 h; how it was run: as §1
[6] = Cytotoxicity against human RPMI8226 cells after 48 hrs by SRB assay; assay type: functional; conditions: RPMI-8226, 48 h; how it was run: as §1
A549 = test: Cytotoxicity against human A549 cells after 48 hrs by SRB assay; assay type: functional; conditions: A549, 48 h; how it was run: as §1
EKVX = test: Cytotoxicity against human EKVX cells after 48 hrs by SRB assay; assay type: functional
How it was run: (§3)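 NCI-60 five-dose screen: compounds in DMSO/H2O tested at 10^-4 to 10^-8 M (10-fold steps) for 48 h. Cell mass read by sulforhodamine B optical density at time zero and after exposure to compound or vehicle. GI50 is the concentration giving 50% reduction in net cell growth relative to day-0 cell numbers.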

[7] = Cytotoxicity against human HOP62 cells after 48 hrs by SRB assay; assay type: functional; conditions: HOP-62, 48 h; how it was run: as §3
[8] = Cytotoxicity against human HOP92 cells after 48 hrs by SRB assay; assay type: functional; conditions: HOP-92, 48 h; how it was run: as §1
NCI-H226 = test: Cytotoxicity against human NCI-H226 cells after 48 hrs by SRB assay; assay type: functional; conditions: NCI-H226, 48 h; how it was run: as §1
NCI-H23 = test: Cytotoxicity against human NCI-H23 cells after 48 hrs by SRB assay; assay type: functional; conditions: NCI-H23, 48 h; how it was run: as §1
NCI-H460 = test: Cytotoxicity against human NCI-H460 cells after 48 hrs by SRB assay; assay type: functional; conditions: NCI-H460, 48 h; how it was run: as §1
NCI-H522 = test: Cytotoxicity against human NCI-H522 cells after 48 hrs by SRB assay; assay type: functional; conditions: NCI-H522, 48 h; how it was run: as §1
[9] = Cytotoxicity against human COLO205 cells after 48 hrs by SRB assay; assay type: functional; conditions: COLO 205, 48 h; how it was run: as §1
[10] = Cytotoxicity against human HCC2998 cells after 48 hrs by SRB assay; assay type: functional; conditions: HCC 2998, 48 h; how it was run: as §1
[11] = Cytotoxicity against human HCT116 cells after 48 hrs by SRB assay; assay type: functional; conditions: HCT-116, 48 h; how it was run: as §1
[12] = Cytotoxicity against human HCT15 cells after 48 hrs by SRB assay; assay type: functional; conditions: HCT-15, 48 h; how it was run: as §1
HT-29 = test: Cytotoxicity against human HT-29 cells after 48 hrs by SRB assay; assay type: functional; conditions: HT-29, 48 h; how it was run: as §1
KM12 = test: Cytotoxicity against human KM12 cells after 48 hrs by SRB assay; assay type: functional; conditions: KM12, 48 h; how it was run: as §1
[13] = Cytotoxicity against human SW620 cells after 48 hrs by SRB assay; assay type: functional; conditions: SW-620, 48 h; how it was run: as §1
[14] = Cytotoxicity against human SF268 cells after 48 hrs by SRB assay; assay type: functional; conditions: SF-268, 48 h; how it was run: as §1
[15] = Cytotoxicity against human SF295 cells after 48 hrs by SRB assay; assay type: functional; conditions: SF-295, 48 h; how it was run: as §1
[16] = Cytotoxicity against human SF539 cells after 48 hrs by SRB assay; assay type: functional; conditions: SF-539, 48 h; how it was run: as §1
[17] = Cytotoxicity against human SNB19 cells after 48 hrs by SRB assay; assay type: functional; conditions: SNB-19, 48 h; how it was run: as §1
U-251 = test: Cytotoxicity against human U251 cells after 48 hrs by SRB assay; assay type: functional; conditions: U-251, 48 h; how it was run: as §2
[18] = Cytotoxicity against human LOXIMVI cells after 48 hrs by SRB assay; assay type: functional; conditions: LOX IMVI; how it was run: as §1
Malme-3M = test: Cytotoxicity against human MALME-3M cells after 48 hrs by SRB assay; assay type: functional; how it was run: as §3
M14 = test: Cytotoxicity against human M14 cells after 48 hrs by SRB assay; assay type: functional; conditions: M14, 48 h; how it was run: as §1
MDA-MB-435 = test: Cytotoxicity against human MDA-MB-435 cells after 48 hrs by SRB assay; assay type: functional; conditions: MDA-MB-435, 48 h; how it was run: as §1
SK-MEL-2 = test: Cytotoxicity against human SK-MEL-2 cells after 48 hrs by SRB assay; assay type: functional; conditions: SK-MEL-2, 48 h; how it was run: as §1
SK-MEL-28 = test: Cytotoxicity against human SK-MEL-28 cells after 48 hrs by SRB assay; assay type: functional; conditions: SK-MEL-28, 48 h; how it was run: as §1
SK-MEL-5 = test: Cytotoxicity against human SK-MEL-5 cells after 48 hrs by SRB assay; assay type: functional; conditions: SK-MEL-5, 48 h; how it was run: as §1
[19] = Cytotoxicity against human UACC257 cells after 48 hrs by SRB assay; assay type: functional; conditions: UACC-257, 48 h; how it was run: as §2
[20] = Cytotoxicity against human UACC62 cells after 48 hrs by SRB assay; assay type: functional; conditions: UACC-62, 48 h; how it was run: as §2
[21] = Cytotoxicity against human IGROV1 cells after 48 hrs by SRB assay; assay type: functional; conditions: IGROV-1, 48 h; how it was run: as §3
[22] = Cytotoxicity against human OVCAR3 cells after 48 hrs by SRB assay; assay type: functional; conditions: OVCAR-3, 48 h; how it was run: as §1
[23] = Cytotoxicity against human OVCAR5 cells after 48 hrs by SRB assay; assay type: functional; conditions: OVCAR-5, 48 h; how it was run: as §1
[24] = Cytotoxicity against human OVCAR8 cells after 48 hrs by SRB assay; assay type: functional; conditions: OVCAR-8, 48 h; how it was run: as §1
[25] = Cytotoxicity against human NCI-ADR-RES cells after 48 hrs by SRB assay; assay type: functional; how it was run: as §1
[26] = Cytotoxicity against human SKOV3 cells after 48 hrs by SRB assay; assay type: functional; conditions: SK-OV-3, 48 h; how it was run: as §1
786-0 = test: Cytotoxicity against human 786-0 cells after 48 hrs by SRB assay; assay type: functional; conditions: 786-0, 48 h; how it was run: as §1
A498 = test: Cytotoxicity against human A498 cells after 48 hrs by SRB assay; assay type: functional; conditions: A498, 48 h; how it was run: as §1
ACHN = test: Cytotoxicity against human ACHN cells after 48 hrs by SRB assay; assay type: functional; how it was run: as §1
[27] = Cytotoxicity against human Caki1 cells after 48 hrs by SRB assay; assay type: functional; conditions: CAKI-1, 48 h; how it was run: as §1
[28] = Cytotoxicity against human RXF393 cells after 48 hrs by SRB assay; assay type: functional; conditions: RXF 393, 48 h; how it was run: as §1
[29] = Cytotoxicity against human TK10 cells after 48 hrs by SRB assay; assay type: functional; conditions: TK-10, 48 h; how it was run: as §2
[30] = Cytotoxicity against human UO31 cells after 48 hrs by SRB assay; assay type: functional; conditions: UO-31, 48 h; how it was run: as §2
[31] = Cytotoxicity against human PC3 cells after 48 hrs by SRB assay; assay type: functional; conditions: PC-3, 48 h; how it was run: as §1

Compound `COc1cc(-c2nn(C)nc2-c2cc3ccccc3s2)cc(OC)c1OC` has a GI50 [1] of 263 nM, a GI50 (MCF7) of 40 nM and a GI50 (MDA-MB-231) of 1600 nM. For the same compound, the GI50 [2] was 270 nM, the GI50 [3] was 422 nM and the GI50 (T47D) was > 100 µM. The GI50 (MDA-MB-468) was 82 nM, the inhibition (Tubulin (Sus scrofa)) was “inactive” and the GI50 (CCRF-CEM) was 220 nM. The GI50 [4] was 48 nM, the GI50 (K562) was 42 nM and the GI50 [5] was 333 nM. The GI50 [6] was 362 nM, the GI50 (A549) was 167 nM and the GI50 (EKVX) was 466 nM. The GI50 [7] was 553 nM, the GI50 [8] was 80 nM and the GI50 (NCI-H226) was > 100 µM. The GI50 (NCI-H23) was 392 nM, the GI50 (NCI-H460) was 69 nM and the GI50 (NCI-H522) was 23 nM. It also gave a GI50 [9] of 82 nM, a GI50 [10] of 407 nM and a GI50 [11] of 73 nM. The GI50 [12] was 58 nM, the GI50 (HT-29) was 55 nM and the GI50 (KM12) was 54 nM. It also gave a GI50 [13] of 63 nM, a GI50 [14] of 630 nM and a GI50 [15] of 36 nM. It also gave a GI50 [16] of 149 nM, a GI50 [17] of 254 nM and a GI50 (U-251) of 78 nM. The GI50 [18] was 168 nM, the GI50 (Malme-3M) was 16.9 µM and the GI50 (M14) was 76 nM. The GI50 (MDA-MB-435) was 25 nM, the GI50 (SK-MEL-2) was 59 nM and the GI50 (SK-MEL-28) was 13 µM. For the same compound, the GI50 (SK-MEL-5) was 225 nM, the GI50 [19] was 51.6 µM and the GI50 [20] was 53 nM. For the same compound, the GI50 [21] was 707 nM, the GI50 [22] was 354 nM and the GI50 [23] was 2360 nM. It also gave a GI50 [24] of 352 nM, a GI50 [25] of 103 nM and a GI50 [26] of 311 nM. It also gave a GI50 (786-0) of 312 nM, a GI50 (A498) of 41 nM and a GI50 (ACHN) of 294 nM. The GI50 [27] was 3.77 µM, the GI50 [28] was 286 nM and the GI50 [29] was 578 nM. For the same compound, the GI50 [30] was 744 nM and the GI50 [31] was 77 nM.
